According to ChEMBL document CHEMBL4020842, “Discovery of N1-(4-((7-Cyclopentyl-6-(dimethylcarbamoyl)-7 H-pyrrolo[2,3- d]pyrimidin-2-yl)amino)phenyl)- N8-hydroxyoctanediamide as a Novel Inhibitor Targeting Cyclin-dependent Kinase 4/9 (CDK4/9) and Histone Deacetlyase1 (HDAC1) against Malignant Cancer” (J Med Chem, 2018):
Calls of active or inactive are those of the source. No cut-off for these calls is given here.

Columns and labels:
Histone deacetylase 1 [1] = biological target: T1, Histone deacetylase 1 (Homo sapiens, UniProt Q13547); experiment: Inhibition of HDAC1 in human Hep3B cells assessed as increase in p53 phosphorylation at Ser15 residue at 1 to 5 uM after 48 hrs by Western blot method; assay type: cell-based
T1 sequence (Q13547 whole entry): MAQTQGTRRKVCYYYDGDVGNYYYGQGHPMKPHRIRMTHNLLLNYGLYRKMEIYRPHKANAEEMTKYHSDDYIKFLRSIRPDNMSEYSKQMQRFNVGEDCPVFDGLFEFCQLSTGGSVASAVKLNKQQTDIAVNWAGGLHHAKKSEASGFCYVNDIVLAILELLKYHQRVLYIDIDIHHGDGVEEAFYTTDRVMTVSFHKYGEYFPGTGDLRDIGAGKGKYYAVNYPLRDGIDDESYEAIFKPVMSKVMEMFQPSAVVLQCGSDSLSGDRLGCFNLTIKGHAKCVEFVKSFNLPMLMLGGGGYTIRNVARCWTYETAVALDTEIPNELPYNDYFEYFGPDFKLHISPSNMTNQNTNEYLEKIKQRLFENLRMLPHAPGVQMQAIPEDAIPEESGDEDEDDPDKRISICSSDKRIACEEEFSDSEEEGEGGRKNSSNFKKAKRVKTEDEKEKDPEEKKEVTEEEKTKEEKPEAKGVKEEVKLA

A549 [2] = experiment: Induction of apoptosis in human A549 cells assessed as early apoptotic cells at 10 uM after 48 hrs by annexin V-FITC/propidium iodide staining based flow cytometry (reference value: 0.41%); assay type: functional
HepG2 = experiment: Induction of apoptosis in human HepG2 cells assessed as reduction in Bcl2 protein expression after 48 hrs by Western blot method; assay type: functional, cell-based
In short: (§1)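 Cells were treated with or without test agent, alongside a control, for 48h. They were then lysed and analysed by Western blot for Bcl-2 protein and cleaved caspase 3.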

T47D = experiment: Induction of apoptosis in human T47D cells assessed as late apoptotic cells at 5 uM after 48 hrs by annexin V-FITC/propidium iodide staining based flow cytometry (reference value: 6.16%); assay type: functional
[3] = biological target: Aurora kinase B/Inner centromere protein (Homo sapiens, UniProt Q96GD4); experiment: Inhibition of recombinant human full length C-terminal His6-tagged Aurora B//N-terminal GST-tagged INCENP (821-end residues) expressed in baculovirus infected sf21 cells using AKRRRLSSLRA substrate in presence of [gamma33P]ATP after 10 mins by scintillation counting method
Aurora kinase B/Inner centromere protein, sequence (Q96GD4 whole entry): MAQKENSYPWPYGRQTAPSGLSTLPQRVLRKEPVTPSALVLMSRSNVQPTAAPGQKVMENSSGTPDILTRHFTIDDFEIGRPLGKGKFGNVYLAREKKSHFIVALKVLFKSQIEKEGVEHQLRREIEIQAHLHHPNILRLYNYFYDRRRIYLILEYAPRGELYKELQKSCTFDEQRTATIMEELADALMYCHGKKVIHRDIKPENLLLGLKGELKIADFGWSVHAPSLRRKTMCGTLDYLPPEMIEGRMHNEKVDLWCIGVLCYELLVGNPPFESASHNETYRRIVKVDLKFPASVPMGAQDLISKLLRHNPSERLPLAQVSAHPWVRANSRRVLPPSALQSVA
Aurora kinase B/Inner centromere protein, sequence (Q9NQS7 whole entry, further chain): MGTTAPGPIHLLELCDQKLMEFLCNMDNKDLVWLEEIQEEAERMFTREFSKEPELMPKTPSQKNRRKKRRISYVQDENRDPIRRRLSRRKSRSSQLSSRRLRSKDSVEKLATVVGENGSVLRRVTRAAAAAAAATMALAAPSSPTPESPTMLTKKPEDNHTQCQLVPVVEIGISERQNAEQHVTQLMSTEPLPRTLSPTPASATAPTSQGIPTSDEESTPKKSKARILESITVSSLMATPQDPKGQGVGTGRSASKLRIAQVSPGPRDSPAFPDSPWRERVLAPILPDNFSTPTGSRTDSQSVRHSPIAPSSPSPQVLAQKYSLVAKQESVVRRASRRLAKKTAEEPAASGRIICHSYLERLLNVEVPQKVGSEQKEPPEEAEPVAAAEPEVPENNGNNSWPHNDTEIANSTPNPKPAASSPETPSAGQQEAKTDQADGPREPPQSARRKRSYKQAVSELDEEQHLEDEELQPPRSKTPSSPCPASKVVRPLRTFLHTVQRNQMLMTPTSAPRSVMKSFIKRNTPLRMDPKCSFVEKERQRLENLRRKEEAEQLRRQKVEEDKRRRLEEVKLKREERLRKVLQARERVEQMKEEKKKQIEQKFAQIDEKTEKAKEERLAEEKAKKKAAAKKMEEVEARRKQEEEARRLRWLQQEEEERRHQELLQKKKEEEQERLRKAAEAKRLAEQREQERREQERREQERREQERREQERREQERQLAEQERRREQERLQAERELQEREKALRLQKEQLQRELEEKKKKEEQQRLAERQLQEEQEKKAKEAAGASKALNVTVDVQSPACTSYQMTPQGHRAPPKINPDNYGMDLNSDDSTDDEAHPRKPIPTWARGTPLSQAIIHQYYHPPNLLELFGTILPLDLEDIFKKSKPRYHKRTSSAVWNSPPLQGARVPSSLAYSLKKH

Histone deacetylase 1 [4] = biological target: T1, Histone deacetylase 1; experiment: Inhibition of HDAC1 in human A549 cells assessed as increase in p53 phosphorylation at Ser15 residue at 1 to 5 uM after 48 hrs by Western blot method; assay type: cell-based
Histone deacetylase 1 [5] = biological target: T1, Histone deacetylase 1; experiment: Inhibition of HDAC1 in human HepG2 cells assessed as increase in acetylated-histone H3 level at 1 to 5 uM after 48 hrs by Western blot method; assay type: cell-based
4T1 = experiment: Antitumor activity against mouse Fluc-labeled 4T1 cells implanted in Balb/c mouse assessed as tumor growth inhibition at 90 mg/kg, ip administered daily for 18 days measured after 8 to 25 days by bioluminescence assay relative to control; assay type: functional; conditions: 4T1, ip, read-out: TGI
In short: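 Luciferase (Fluc) reporter introduced into 4T1 cells by lentiviral transduction. Cells implanted orthotopically into mammary fat pads of female BALB/c mice aged 6–8 weeks. Once tumours averaged 100 mm3, dosing was daily by IP injection. Bioluminescence imaging was done at days 8 and 25 to reflect viable tumour cell number. Tumour weight was recorded at study end.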

NCI-H460 = experiment: Induction of apoptosis in human NCI-H460 cells assessed as live cells at 5 uM after 48 hrs by annexin V-FITC/propidium iodide staining based flow cytometry (reference value: 97.3%); assay type: functional
A549 [6] = experiment: Cell cycle arrest in human A549 cells assessed as accumulation at G0/G1 phase at 625 nM after 24 hrs by propidium iodide staining based flow cytometry; assay type: functional
In short: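 Cells were exposed for 24 h to a range of concentrations (625 nM, 2.5 and 10 µM), with DMSO vehicle as control. They were then stained with propidium iodide and analysed by flow cytometry to obtain the percentages of cells in G0/G1, S and G2 phases.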

[7] = Cmax in Sprague-Dawley rat at 20 mg/kg, iv administered as single dose by HPLC analysis; assay type: ADME, organism-based; design: dose 20 mg/kg, route intravenous; conditions: in vivo
A549 [8] = experiment: Inhibition of CDK4 protein expression in human A549 cells at 0.1 to 1 uM after 24 hrs by immunofluorescence assay; assay type: functional, cell-based
In short: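 Cells treated 24 h with test compound or vehicle. For the CDK4 read-out the compound was used at 100 nM, and for acetyl-histone H3 at 1 µM. CDK4 and acetyl-histone H3 were then detected by immunofluorescence staining and compared with vehicle-treated cells.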

A549 [9] = experiment: Induction of apoptosis in human A549 cells assessed as necrotic cells at 1 uM after 48 hrs by annexin V-FITC/propidium iodide staining based flow cytometry (reference value: […]%); assay type: functional
MDA-MB-231 [10] = experiment: Induction of apoptosis in human MDA-MB-231 cells assessed as late apoptotic cells at 10 uM after 48 hrs by annexin V-FITC/propidium iodide staining based flow cytometry (reference value: 1.53%); assay type: functional
MDA-MB-231 [11] = experiment: Induction of apoptosis in human MDA-MB-231 cells assessed as caspase-3 cleavage after 48 hrs by Western blot method; assay type: functional, cell-based; in short: as §1

CN(C)C(=O)c1cc2cnc(Nc3ccc(NC(=O)CCCCCCC(=O)NO)cc3)nc2n1C1CCCC1
inhibition (Histone deacetylase 1 [1]): Active
Activity (A549 [2]): 5.95%
Activity (HepG2): Active
Activity (T47D): 8.44%
IC50 [3]: 19 nM
inhibition (Histone deacetylase 1 [4]): Active
inhibition (Histone deacetylase 1 [5]): Active
inhibition in vivo at 90 mg/kg (4T1): 78.4%
Activity (NCI-H460): 88.9%
Activity (A549 [6]): Active
Cmax [7]: 3850 ng/mL
inhibition (A549 [8]): Active
Activity (A549 [9]): 6.67%
Activity (MDA-MB-231 [10]): 6.59%
Activity (MDA-MB-231 [11]): Active
